The test system of assay [1] is Staphylococcus aureus. The experiment in a line: Antibacterial activity against methicillin-resistant Staphylococcus aureus JCSC 4788 by micro dilution susceptibility test. The format is functional. The essentials:
(§1)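 Microbroth dilution MIC in Mueller–Hinton broth following CLSI guidelines, vancomycin as positive control; resazurin added as visible growth indicator. Assays run at least in triplicate.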

The subject of assay [2] is Staphylococcus aureus. The experiment in a line: Antibacterial activity against Staphylococcus aureus ATCC 6538 by micro dilution susceptibility test. The format is functional. The essentials: as §1
The test system of another assay is Bacillus cereus. As to the kind of experiment: Antibacterial activity against Bacillus cereus ATCC 10876 by micro dilution susceptibility test. It counts as functional. The essentials:
(§2)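 Microbroth dilution MIC in Mueller–Hinton broth following CLSI guidelines, with vancomycin as positive control; assays run at least in triplicate.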

The test system of the next assay is Cutibacterium acnes. As to the kind of experiment: Antibacterial activity against Propionicibacterium acnes ATCC 6919 by micro dilution susceptibility test. It counts as functional. The essentials: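 Microbroth dilution MIC in Mueller–Hinton broth following CLSI guidelines; […]; resazurin added as visible growth indicator; vancomycin positive control; at least triplicate.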

The subject of a further assay is Enterococcus faecalis. As to the kind of experiment: Antibacterial activity against Enterococcus faecalis ATCC 29212 by micro dilution susceptibility test. The format is functional. The essentials:
as §2

Assay [3] concerns Staphylococcus epidermidis. The experiment in a line: Antibacterial activity against Staphylococcus epidermidis ATCC 12228 by micro dilution susceptibility test. The format is functional. The essentials:
as §2

The test system of the next assay is Enterococcus faecium. As to the kind of experiment: Antibacterial activity against vancomycin-resistant Enterococcus faecium by micro dilution susceptibility test. The format is functional. The essentials: as §1
The subject of assay [4] is Paenibacillus polymyxa. The experiment in a line: Antibacterial activity against Bacillus polymyxa GIM 1.467 by micro dilution susceptibility test. It counts as functional. The essentials: as §2
The test system of assay [5] is Paenibacillus polymyxa. The experiment in a line: Antibacterial activity against Bacillus polymyxa ATCC 842 by micro dilution susceptibility test. The format is functional. The essentials:
as §2

In another assay the test system is Escherichia coli. As to the kind of experiment: Antibacterial activity against Escherichia coli ATCC 8739 by micro dilution susceptibility test. It counts as functional. The essentials:
as §2

The next assay concerns Salmonella typhi. The experiment in a line: Antibacterial activity against Salmonella typhi CMCC 44102 by micro dilution susceptibility test. The format is functional, Salmonella enterica subsp. enterica serovar Typhi. The settings on record: Salmonella enterica. The essentials: as §1
For a further assay, the system named is Shigella dysenteriae. The experiment in a line: Antibacterial activity against Shigella dysenteriae CMCC 51252 by micro dilution susceptibility test. The format is functional. The essentials: as §1
The test system of another assay is Candida albicans. The experiment in a line: Antibacterial activity against Candida albicans ATCC 10231 by micro dilution susceptibility test. It counts as functional. The essentials:
as §2

Assay [6] concerns Staphylococcus aureus. As to the kind of experiment: Induction of membrane disruption in methicillin-resistant Staphylococcus aureus JCSC 4788 assessed as increase in fluorescence intensity at 0.25 to 8 ug/ml measured after 3 hrs by SYTOX green dye based fluorescence assay. The format is functional, organism-based. The essentials:
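Exponential-phase MRSA JCSC 4788 washed and set to OD620 0.4 in 0.85% NaCl, exposed to serial compound concentrations for 3 h, then 3 μM SYTOX Green for 20 min. Fluorescence read at ex 504/em 523 nm with melittin as positive control and vancomycin as comparator; mean ± SD, n = 3.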

In assay [7] the test system is Staphylococcus aureus. The experiment in a line: Antibacterial activity against methicillin-resistant Staphylococcus aureus JCSC 4788 in Balb/c mouse skin infection model assessed as reduction in skin ulcer formation at 40 ug administered as single dose via intradermal route measured 3 to 8 days post-infection. The format is functional, organism-based. The essentials:
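Female BALB/c mice (18–20 g) injected intradermally in abdominal skin with 0.1 mL of MRSA JCSC 4788 (1×10^8 CFU) mixed with a single 40 μg dose in DMSO; DMSO-vehicle controls. Body weight and lesion size recorded daily for 11 days, ulcers imaged at 3 and 8 days; n = 6, mean ± SD.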

SMILES strings stand for the structures. Converted amounts (≈) assume the structure as drawn. The source made the active and inactive calls. No cut-off for these calls is given here.

For the molecule `CCCCCC(=O)c1c(O)cc(O)c2c1OC1=C(C(=O)C(C)(C)C(=O)C1(C)C)C2CC(C)C` (stereo not given), the minimum inhibitory concentration (MIC) in the assay with Staphylococcus aureus [1] and in the assay with Staphylococcus aureus [2] was 0.5 µg/mL (≈ 1.1 µM) in each case.
`CCCCCCCCCCC(=O)c1c(O)cc(O)c2c1OC1=C(C(=O)C(C)(C)C(=O)C1(C)C)C2CC(C)C` (stereo not given): the MIC in the assay on Staphylococcus aureus [1] and against Staphylococcus aureus [2] was 1 µg/mL (≈ 1.9 µM) throughout.
Consider `CC(C)CC1C2=C(Oc3c(C(=O)C4CCCC4)c(O)cc(O)c31)C(C)(C)C(=O)C(C)(C)C2=O` (stereo not given), for which the minimal inhibitory concentration (MIC) against Staphylococcus aureus [1] and against Staphylococcus aureus [2] was 4 µg/mL (≈ 8.8 µM) in each case.
On to `CCCCCCCCCCCC(=O)c1c(O)cc(O)c2c1OC1=C(C(=O)C(C)(C)C(=O)C1(C)C)C2CC(C)C` (stereo not given), for which the MIC with Staphylococcus aureus [1] and in the assay with Staphylococcus aureus [2] was 8 µg/mL (≈ 14.8 µM) throughout.
Consider `CCCCCCCCCCCCCC(=O)c1c(O)cc(O)c2c1OC1=C(C(=O)C(C)(C)C(=O)C1(C)C)C2CC(C)C` (stereo not given), for which the minimum inhibitory concentration (MIC) against Staphylococcus aureus [1] was 256 µg/mL (≈ 450 µM); with Staphylococcus aureus [2] it was 128 µg/mL (≈ 225 µM).
Consider `CN[C@H](CC(C)C)C(=O)N[C@H]1C(=O)N[C@@H](CC(N)=O)C(=O)N[C@H]2C(=O)N[C@H]3C(=O)N[C@H](C(=O)N[C@H](C(=O)O)c4cc(O)cc(O)c4-c4cc3ccc4O)[C@H](O)c3ccc(c(Cl)c3)Oc3cc2cc(c3O[C@@H]2O[C@H](CO)[C@@H](O)[C@H](O)[C@H]2O[C@H]2C[C@](C)(N)[C@H](O)[C@H](C)O2)Oc2ccc(cc2Cl)[C@H]1O` [VANCOMYCIN], for which the MIC was 0.5 to 1 µg/mL (≈ 0.345 to 0.69 µM) against Staphylococcus aureus [2]; 0.5 µg/mL (≈ 0.345 µM) against Bacillus cereus; 0.5 µg/mL (≈ 0.345 µM) in the assay on Cutibacterium acnes; 0.5 µg/mL (≈ 0.345 µM) in the assay with Enterococcus faecalis; 0.5 µg/mL (≈ 0.345 µM) in assay [3]; > 32 µg/mL in the assay with Enterococcus faecium. Further, the minimal inhibitory concentration (MIC) against Paenibacillus polymyxa [4], in the assay with Paenibacillus polymyxa [5], with Escherichia coli, against Salmonella typhi, against Shigella dysenteriae and against Candida albicans was > 32 µg/mL each time. In the assay with Staphylococcus aureus [6], the result was inactive. In addition, the outcome in the assay on Staphylococcus aureus [7] was Active.
As to `CC(C)CC1C2=C(Oc3c(C(=O)C(C)C)c(O)cc(O)c31)C(C)(C)C(=O)C(C)(C)C2=O` (stereo not given), the minimum inhibitory concentration (MIC) with Staphylococcus aureus [1] and against Staphylococcus aureus [2] was 4 µg/mL (≈ 9.33 µM) each time.
As for `CC[C@H](C)[C@H](NC(=O)CN)C(=O)NCC(=O)N[C@@H](C)C(=O)N[C@H](C(=O)N[C@@H](CC(C)C)C(=O)N[C@@H](CCCCN)C(=O)N[C@H](C(=O)N[C@@H](CC(C)C)C(=O)N[C@H](C(=O)N[C@H](C(=O)NCC(=O)N[C@@H](CC(C)C)C(=O)N1CCC[C@H]1C(=O)N[C@@H](C)C(=O)N[C@@H](CC(C)C)C(=O)N[C@H](C(=O)N[C@@H](CO)C(=O)N[C@@H](Cc1c[nH]c2ccccc12)C(=O)N[C@H](C(=O)N[C@@H](CCCCN)C(=O)N[C@@H](CCCNC(=N)N)C(=O)N[C@@H](CCCCN)C(=O)N[C@@H](CCCNC(=N)N)C(=O)N[C@@H](CCC(N)=O)C(=O)N[C@@H](CCC(N)=O)C(N)=O)[C@@H](C)CC)[C@@H](C)CC)[C@@H](C)O)[C@@H](C)O)C(C)C)C(C)C`, the outcome with Staphylococcus aureus [6] was Active.
Take `CC(C)CC1C2=C(Oc3c(C=O)c(O)cc(O)c31)C(C)(C)C(=O)C(C)(C)C2=O` (stereo not given): the MIC with Staphylococcus aureus [1] and in the assay with Staphylococcus aureus [2] was 128 µg/mL (≈ 331 µM) in each case.
With `CC(C)CC1C2=C(Oc3c(C(=O)CCc4ccccc4)c(O)cc(O)c31)C(C)(C)C(=O)C(C)(C)C2=O` (stereo not given), the MIC in the assay with Staphylococcus aureus [1] and against Staphylococcus aureus [2] was 2 µg/mL (≈ 4.08 µM) each time.
As to `CCC(=O)c1c(O)cc(O)c2c1OC1=C(C(=O)C(C)(C)C(=O)C1(C)C)C2CC(C)C` (stereo not given), the MIC against Staphylococcus aureus [1] and with Staphylococcus aureus [2] was 2 µg/mL (≈ 4.83 µM) throughout.
Consider `CCCC(=O)c1c(O)cc(O)c2c1OC1=C(C(=O)C(C)(C)C(=O)C1(C)C)C2CC(C)C` (stereo not given), for which the minimal inhibitory concentration (MIC) with Staphylococcus aureus [1] and with Staphylococcus aureus [2] was 2 µg/mL (≈ 4.67 µM) in each case.
